Laboratory results from ChEMBL document CHEMBL5705902, “Role of G Protein-Coupled Receptor Kinases 2 and 3 in μ-Opioid Receptor Desensitization and Internalization” (Mol Pharmacol, 2015).
Activity calls are given as the source filed them. The calls are words filed in the database; no cut-off is given here.

Assays:
[1] = target: Serine/threonine-protein kinase D1 (Homo sapiens) (UniProt Q15139); test: Inhibition of human PKD1 assessed as remaining activity at 1 uM in presence of 32ATP relative to control
Outline: (§1)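 Express panel of 52 purified human kinases run in vitro. Kinase activity was measured directly by a radioactive filter-binding assay with ³²ATP, at ATP levels at or below each kinase's calculated Km for ATP. The compound was tested at 1 μM. Each assay was run in duplicate, and activity is given as the mean percentage (with S.D.) of activity without inhibitor.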

[2] = target: Mu-type opioid receptor (Rattus norvegicus) (UniProt P33535); test: Inhibition of MOPr desensitization in wistar rat LC neuron cells assessed as reduction in the DAMGO induced desensitization at 3 to 100 uM incubated for 15 mins before; format: functional, cell-based; conditions: dose 3-100 µM
Outline: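 Rat LC neurons (Wistar, 5–8 weeks) were recorded by whole-cell patch clamp. DAMGO 10 μM was superfused for 12 min to desensitize, then the maximal morphine 30 μM response was measured at plateau. Inhibitor was superfused beforehand; n = 4; ANOVA.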
Target sequence in this assay (P33535 whole entry, the tested form may be a part): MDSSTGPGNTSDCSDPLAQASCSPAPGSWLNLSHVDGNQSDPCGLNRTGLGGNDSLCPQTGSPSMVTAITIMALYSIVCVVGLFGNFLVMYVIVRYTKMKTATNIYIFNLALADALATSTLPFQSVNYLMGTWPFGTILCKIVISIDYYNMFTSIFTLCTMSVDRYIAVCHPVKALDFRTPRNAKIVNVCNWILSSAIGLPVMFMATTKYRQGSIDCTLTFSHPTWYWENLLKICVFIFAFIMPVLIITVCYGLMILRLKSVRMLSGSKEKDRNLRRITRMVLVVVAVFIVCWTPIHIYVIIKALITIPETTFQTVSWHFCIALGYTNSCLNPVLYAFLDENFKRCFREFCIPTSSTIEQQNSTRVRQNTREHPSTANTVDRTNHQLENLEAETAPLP

[3] = target: Mu-type opioid receptor (Rattus norvegicus) (UniProt P33535); test: Inhibition of MOPr desensitization in wistar rat LC neuron cells assessed as reduction in the Met-Enk induced desensitization incubated for 15 mins before; format: functional, cell-based; conditions: dose 3-30 µM
Outline: (§2)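 Whole-cell patch clamp of GIRK currents in locus coeruleus slices from male Wistar rats (5–8 weeks). Inhibitor was given at least 15 min before and during the agonist, all drugs by superfusion. Percent desensitization was taken over 10 min of opioid agonist application. Met-Enk n = 5, endomorphin-2 n = 6; ANOVA.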
Target sequence in this assay (P33535 whole entry, the tested form may be a part): as above

[4] = target: Proto-oncogene tyrosine-protein kinase Src (Homo sapiens) (UniProt P12931); test: Inhibition of human Src assessed as remaining activity at 1 uM in presence of 32ATP relative to control; outline: as §1
[5] = target: Protein kinase C (PKC) (Homo sapiens) (UniProt O94806+P41743+P17252+P05129+Q05655+P05771+Q05513+Q02156+P24723+Q15139+Q04759); test: Inhibition of PKC (unknown origin) at 1 uM in presence of 32ATP relative to control; format: protein assay
Outline: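 Express screen of 52 purified human kinases run as a radioactive filter-binding assay with 32ATP, at 1 μM inhibitor. ATP was at or below each kinase's calculated Km. Activity is given as percent of the activity without inhibitor. Run in duplicate; mean with S.D.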

[6] = target: Mu-type opioid receptor (Homo sapiens) (UniProt P35372); test: Inhibition of HA-tagged MOPr (unknown origin) stably expressed in human U2OS cells assessed as reduction in DAMGO induced large recruitment of arrestin-3 translocation at 30 uM preincubated for 30 mins by DiscoveRx PathHunter assay; format: functional, cell-based
Outline: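 PathHunter U2OS cells stably express tagged human MOPr and tagged arrestin-3. Recruitment reconstitutes β-galactosidase, read by luminescence. DAMGO 10 μM was applied for 90 min, with inhibitor (30 μM) added 30 min before; n = 3.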

[7] = target: Serine/threonine-protein kinase 3 (Homo sapiens) (UniProt Q13188); test: Inhibition of human MST2 assessed as remaining activity at 1 uM in presence of 32ATP relative to control; outline: as §1
[8] = target: Mu-type opioid receptor (Rattus norvegicus) (UniProt P33535); test: Inhibition of MOPr desensitization in wistar rat LC neuron cells assessed as reduction in the Met-Enk induced desensitization at 30 uM incubated for 15 mins before in the presence of PD98059; format: functional, cell-based
Target sequence in this assay (P33535 whole entry, the tested form may be a part): as above

[9] = target: Receptor-interacting serine/threonine-protein kinase 2 (Homo sapiens) (UniProt O43353); test: Inhibition of human RIPK2 assessed as remaining activity at 1 uM in presence of 32ATP relative to control; outline: as §1
[10] = target: Mu-type opioid receptor (Rattus norvegicus) (UniProt P33535); test: Inhibition of MOPr desensitization in wistar rat LC neuron cells assessed as reduction in the DAMGO induced desensitization at 30 uM incubated for 15 mins before in the presence of GF109203X; format: functional, cell-based
Target sequence in this assay (P33535 whole entry, the tested form may be a part): as above

[11] = target: Serine/threonine-protein kinase pim-1 (Homo sapiens) (UniProt P11309); test: Inhibition of human PIM1 assessed as remaining activity at 1 uM in presence of 32ATP relative to control; outline: as §1
[12] = target: Mu-type opioid receptor (Rattus norvegicus) (UniProt P33535); test: Inhibition of HA-tagged rat MOPr stably expressing in HEK293 cells assessed as increase in ERK1/2 phosphorylation level at 30 uM preincubated for 30 mins by westernblot analysis; format: functional, cell-based
Outline: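 HEK 293 cells stably expressing HA-tagged rat MOPr were grown to 90% confluence and serum-starved 24 h. Inhibitor was added for 30 min, then DAMGO 10 μM for 5 min. pERK1/2 was measured by Western blot with ECL detection. Densitometry was done in duplicate, normalized to total ERK1/2 and expressed as % of maximal DAMGO response; n = 4.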
Target sequence in this assay (P33535 whole entry, the tested form may be a part): as above

[13] = target: Myosin light chain kinase, smooth muscle (Homo sapiens) (UniProt Q15746); test: Inhibition of human SmMLCK assessed as remaining activity at 1 uM in presence of 32ATP relative to control; outline: as §1
[14] = target: SRSF protein kinase 1 (Homo sapiens) (UniProt Q96SB4); test: Inhibition of human SRPK1 assessed as remaining activity at 1 uM in presence of 32ATP relative to control; outline: as §1
[15] = target: Beta-2 adrenergic receptor (Bos taurus) (UniProt Q28044); test: Inhibition of bovine beta2-adrenoceptor desensitization in HEK293 cell; format: cell-based; conditions: dose 3-30 µM
[16] = target: cAMP-dependent protein kinase (PKA) (Homo sapiens) (UniProt P22694+P17612+P22612); test: Inhibition of human PKA assessed as remaining activity at 1 uM in presence of 32ATP relative to control; format: protein assay; outline: as §1
[17] = target: Mu-type opioid receptor (Rattus norvegicus) (UniProt P33535); test: Inhibition of MOPr desensitization (unknown origin) assessed as DAMGO induced loss of functional receptor at 30 uM incubated for 15 mins relative to control
[18] = target: Ribosomal protein S6 kinase beta-1 (Homo sapiens) (UniProt P23443); test: Inhibition of human S6K1 assessed as remaining activity at 1 uM in presence of 32ATP relative to control; outline: as §1
[19] = target: Mu-type opioid receptor (Rattus norvegicus) (UniProt P33535); test: Inhibition of HA-tagged rat MOPr in HEK293 cells assessed as DAMGO induced MOPr phosphorylation at Ser375 level at 3 uM preincubated for 30 mins by western blot analysis; format: functional, cell-based
Outline: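 Serum-starved HEK 293 cells stably expressing HA-rat MOPr were pretreated with inhibitor for 30 min, then DAMGO 10 μM for 5 min. Receptor was enriched on WGA-agarose overnight at 4°C and blotted for pSer375. Densitometry was done in duplicate and normalized to total HA-MOPr; n = 3.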
Target sequence in this assay (P33535 whole entry, the tested form may be a part): as above

[20] = target: Mu-type opioid receptor (Rattus norvegicus) (UniProt P33535); test: Inhibition of MOPr desensitization in wistar rat LC neuron cells assessed as reduction in the endomorphin-2 induced desensitization at 30 uM incubated for 15 mins before; format: functional, cell-based; outline: as §2
[21] = target: Mitogen-activated protein kinase 8 (Homo sapiens) (UniProt P45983); test: Inhibition of human JNK1 assessed as remaining activity at 1 uM in presence of 32ATP relative to control; outline: as §1
[22] = target: Serine/threonine-protein kinase PAK 4 (Homo sapiens) (UniProt O96013); test: Inhibition of human PAK4 assessed as remaining activity at 1 uM in presence of 32ATP relative to control; outline: as §1
Chain of Serine/threonine-protein kinase PAK 4 (Homo sapiens) (O96013 whole entry, looked up): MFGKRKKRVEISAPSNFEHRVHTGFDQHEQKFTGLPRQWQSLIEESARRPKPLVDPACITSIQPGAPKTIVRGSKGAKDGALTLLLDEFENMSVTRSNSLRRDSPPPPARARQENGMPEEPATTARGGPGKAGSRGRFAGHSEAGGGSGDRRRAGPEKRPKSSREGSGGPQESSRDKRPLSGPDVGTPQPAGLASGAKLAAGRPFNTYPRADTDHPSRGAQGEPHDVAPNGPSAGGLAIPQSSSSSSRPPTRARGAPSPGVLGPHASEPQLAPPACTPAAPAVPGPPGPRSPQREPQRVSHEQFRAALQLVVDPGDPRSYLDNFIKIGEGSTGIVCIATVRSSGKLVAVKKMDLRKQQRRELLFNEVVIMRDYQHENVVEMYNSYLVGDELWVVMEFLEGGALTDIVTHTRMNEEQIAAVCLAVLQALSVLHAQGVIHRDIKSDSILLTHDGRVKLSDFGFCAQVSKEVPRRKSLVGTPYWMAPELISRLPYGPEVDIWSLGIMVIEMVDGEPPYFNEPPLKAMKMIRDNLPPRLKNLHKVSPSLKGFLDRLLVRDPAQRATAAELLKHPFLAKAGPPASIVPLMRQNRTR

Chain of Serine/threonine-protein kinase D1 (Homo sapiens) (Q15139 whole entry): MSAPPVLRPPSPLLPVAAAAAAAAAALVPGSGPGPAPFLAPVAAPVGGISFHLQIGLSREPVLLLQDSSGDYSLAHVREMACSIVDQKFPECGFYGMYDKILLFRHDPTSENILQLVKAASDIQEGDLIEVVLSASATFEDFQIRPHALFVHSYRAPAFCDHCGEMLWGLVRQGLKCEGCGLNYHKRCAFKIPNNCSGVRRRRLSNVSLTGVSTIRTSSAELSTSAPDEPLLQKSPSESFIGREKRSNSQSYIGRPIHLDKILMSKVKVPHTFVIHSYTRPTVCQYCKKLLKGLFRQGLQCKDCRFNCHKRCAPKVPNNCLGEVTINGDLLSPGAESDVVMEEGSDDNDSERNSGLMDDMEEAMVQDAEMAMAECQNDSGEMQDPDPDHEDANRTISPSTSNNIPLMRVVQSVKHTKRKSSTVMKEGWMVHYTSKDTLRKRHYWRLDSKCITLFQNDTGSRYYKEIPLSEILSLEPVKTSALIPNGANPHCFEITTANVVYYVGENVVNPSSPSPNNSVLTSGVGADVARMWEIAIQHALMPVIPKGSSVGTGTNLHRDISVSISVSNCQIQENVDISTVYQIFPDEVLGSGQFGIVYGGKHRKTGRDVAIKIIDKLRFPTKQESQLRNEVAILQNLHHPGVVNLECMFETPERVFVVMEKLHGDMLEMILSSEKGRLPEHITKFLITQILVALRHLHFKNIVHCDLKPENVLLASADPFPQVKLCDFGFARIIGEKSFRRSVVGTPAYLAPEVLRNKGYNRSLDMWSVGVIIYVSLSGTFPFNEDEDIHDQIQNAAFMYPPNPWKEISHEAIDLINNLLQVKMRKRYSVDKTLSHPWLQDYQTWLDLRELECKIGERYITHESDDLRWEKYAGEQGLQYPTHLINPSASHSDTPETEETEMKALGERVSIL
Chain of Myosin light chain kinase, smooth muscle (Homo sapiens) (Q15746 whole entry): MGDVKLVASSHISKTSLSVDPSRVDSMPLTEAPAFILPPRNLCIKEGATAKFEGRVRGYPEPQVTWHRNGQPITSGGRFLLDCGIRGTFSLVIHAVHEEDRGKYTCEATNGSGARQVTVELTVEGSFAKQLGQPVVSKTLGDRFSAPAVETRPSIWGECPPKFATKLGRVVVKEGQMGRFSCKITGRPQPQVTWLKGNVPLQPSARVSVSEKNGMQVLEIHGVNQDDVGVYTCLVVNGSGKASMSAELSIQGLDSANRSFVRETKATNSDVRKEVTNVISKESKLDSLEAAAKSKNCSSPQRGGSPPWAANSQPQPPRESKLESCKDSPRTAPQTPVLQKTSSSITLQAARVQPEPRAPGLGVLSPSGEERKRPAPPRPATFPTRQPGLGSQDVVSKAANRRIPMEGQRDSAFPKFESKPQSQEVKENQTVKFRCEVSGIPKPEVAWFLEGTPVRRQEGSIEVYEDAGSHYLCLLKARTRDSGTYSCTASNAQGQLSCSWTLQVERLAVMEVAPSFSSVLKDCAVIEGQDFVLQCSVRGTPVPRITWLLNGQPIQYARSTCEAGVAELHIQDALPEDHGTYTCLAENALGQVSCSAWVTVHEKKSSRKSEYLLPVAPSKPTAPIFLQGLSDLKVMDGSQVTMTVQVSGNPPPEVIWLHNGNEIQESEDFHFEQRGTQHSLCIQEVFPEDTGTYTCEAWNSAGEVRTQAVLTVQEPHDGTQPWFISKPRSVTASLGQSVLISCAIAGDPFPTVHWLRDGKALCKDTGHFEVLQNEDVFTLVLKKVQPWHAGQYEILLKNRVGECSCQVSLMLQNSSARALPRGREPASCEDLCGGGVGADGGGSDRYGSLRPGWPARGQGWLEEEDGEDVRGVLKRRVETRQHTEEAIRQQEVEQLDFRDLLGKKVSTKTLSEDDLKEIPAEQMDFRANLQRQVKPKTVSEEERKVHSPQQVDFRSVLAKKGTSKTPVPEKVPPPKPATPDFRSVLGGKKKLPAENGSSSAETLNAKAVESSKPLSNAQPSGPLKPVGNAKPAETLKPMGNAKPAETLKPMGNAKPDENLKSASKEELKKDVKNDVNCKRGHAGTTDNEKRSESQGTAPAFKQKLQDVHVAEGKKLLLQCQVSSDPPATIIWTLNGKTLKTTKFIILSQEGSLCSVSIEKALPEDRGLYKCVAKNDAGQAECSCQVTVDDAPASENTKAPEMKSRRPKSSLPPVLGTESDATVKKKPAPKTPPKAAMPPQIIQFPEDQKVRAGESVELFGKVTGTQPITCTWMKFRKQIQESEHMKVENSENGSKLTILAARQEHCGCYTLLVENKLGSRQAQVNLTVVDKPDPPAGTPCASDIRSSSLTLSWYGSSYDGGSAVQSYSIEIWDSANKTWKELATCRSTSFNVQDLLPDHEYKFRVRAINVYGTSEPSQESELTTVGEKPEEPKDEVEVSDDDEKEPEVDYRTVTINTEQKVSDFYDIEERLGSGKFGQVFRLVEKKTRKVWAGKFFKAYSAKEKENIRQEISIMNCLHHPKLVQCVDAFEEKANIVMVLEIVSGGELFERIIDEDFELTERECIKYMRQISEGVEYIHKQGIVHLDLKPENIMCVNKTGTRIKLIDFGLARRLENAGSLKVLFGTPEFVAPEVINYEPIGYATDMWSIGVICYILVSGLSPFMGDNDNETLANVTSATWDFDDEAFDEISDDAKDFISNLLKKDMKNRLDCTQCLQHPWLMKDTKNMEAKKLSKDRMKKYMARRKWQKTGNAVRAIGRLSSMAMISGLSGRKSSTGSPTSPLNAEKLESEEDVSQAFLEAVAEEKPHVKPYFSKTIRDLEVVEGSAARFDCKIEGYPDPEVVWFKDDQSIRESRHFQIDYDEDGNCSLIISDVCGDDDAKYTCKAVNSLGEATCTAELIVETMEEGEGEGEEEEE
Chain of Beta-2 adrenergic receptor (Bos taurus) (Q28044 whole entry, looked up): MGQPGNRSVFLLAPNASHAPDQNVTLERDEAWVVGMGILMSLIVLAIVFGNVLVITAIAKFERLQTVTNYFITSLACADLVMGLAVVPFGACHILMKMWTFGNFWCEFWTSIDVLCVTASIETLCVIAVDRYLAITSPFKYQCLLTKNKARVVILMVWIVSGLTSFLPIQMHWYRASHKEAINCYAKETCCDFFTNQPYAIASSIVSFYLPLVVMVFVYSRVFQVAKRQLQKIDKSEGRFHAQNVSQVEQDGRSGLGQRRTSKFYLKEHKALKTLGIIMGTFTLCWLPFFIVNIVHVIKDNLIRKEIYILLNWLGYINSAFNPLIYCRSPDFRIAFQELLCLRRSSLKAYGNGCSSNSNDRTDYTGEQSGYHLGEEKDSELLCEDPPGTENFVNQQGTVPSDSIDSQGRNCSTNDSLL
Chain of Ribosomal protein S6 kinase beta-1 (Homo sapiens) (P23443 whole entry, looked up): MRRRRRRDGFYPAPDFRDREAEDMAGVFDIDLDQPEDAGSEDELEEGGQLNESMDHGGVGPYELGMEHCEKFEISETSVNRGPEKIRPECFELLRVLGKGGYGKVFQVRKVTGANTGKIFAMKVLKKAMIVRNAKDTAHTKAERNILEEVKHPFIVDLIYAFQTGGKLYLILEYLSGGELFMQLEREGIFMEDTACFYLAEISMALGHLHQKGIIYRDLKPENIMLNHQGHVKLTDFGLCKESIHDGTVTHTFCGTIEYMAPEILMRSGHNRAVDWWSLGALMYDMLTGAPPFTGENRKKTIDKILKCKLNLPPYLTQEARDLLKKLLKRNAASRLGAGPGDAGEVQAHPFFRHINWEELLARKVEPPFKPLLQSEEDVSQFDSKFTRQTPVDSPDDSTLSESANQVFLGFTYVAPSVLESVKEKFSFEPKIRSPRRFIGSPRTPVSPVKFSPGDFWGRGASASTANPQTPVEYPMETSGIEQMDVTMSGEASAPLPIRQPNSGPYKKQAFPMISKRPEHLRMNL

What does the source list for `Cn1c(CNc2cccc(C(=O)NCc3ccccc3C(F)(F)F)c2)nnc1-c1ccncc1`?
Activity [1]: 65%; inhibition [2]: Active; inhibition [3]: Dose-Dependent Effect; Activity [4]: 104%; inhibition [5]: < 20%; inhibition [6]: Active; Activity [7]: 89%; inhibition [8]: inactive; Activity [9]: 93%; inhibition [10]: inactive; Activity [11]: 107%; inhibition [12]: Active; Activity [13]: 89%; Activity [14]: 91%; inhibition [15]: Dose-Dependent Effect; Activity [16]: 95%; inhibition [17]: 59%; Activity [18]: 47%; inhibition [19]: Active; inhibition [20]: Active; Activity [21]: 93%; Activity [22]: 101%
